For the first assay, the target named is T1, Renin (Homo sapiens) (UniProt P00797).
T1 sequence (whole entry): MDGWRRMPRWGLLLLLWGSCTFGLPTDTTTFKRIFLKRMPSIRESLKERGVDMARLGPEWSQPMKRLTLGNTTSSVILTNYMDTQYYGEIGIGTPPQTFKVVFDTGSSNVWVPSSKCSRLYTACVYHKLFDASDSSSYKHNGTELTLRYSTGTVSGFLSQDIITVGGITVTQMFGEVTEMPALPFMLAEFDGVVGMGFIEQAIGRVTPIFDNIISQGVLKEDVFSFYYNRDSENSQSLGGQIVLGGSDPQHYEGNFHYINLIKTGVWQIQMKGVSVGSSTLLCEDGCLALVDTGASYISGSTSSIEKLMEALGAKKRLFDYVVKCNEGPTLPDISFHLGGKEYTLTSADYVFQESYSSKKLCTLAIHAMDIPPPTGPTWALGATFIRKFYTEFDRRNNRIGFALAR
Put plainly: Percent inhibition against human renin at the concentration of 1 uM.
`CC(C)CCNC(=O)C(Cc1c[nH]c2ccccc12)NC(=O)[C@H](CCCCN)N1C(=O)CN[C@H](CC(C)C)C(=O)N[C@@H](Cc2ccccc2)C1=O` (stereo in doubt) came in with an inhibition of 10%.

The target in the next assay is T1, Renin (Homo sapiens). Put plainly: Percent inhibition against human renin at the concentration of 10 uM.
With `CC(C)CCNC(=O)C(Cc1c[nH]c2ccccc12)NC(=O)[C@H](CCCCN)N1C(=O)CCC(=O)N[C@@H](Cc2ccccc2)C1=O` (stereo in doubt), the inhibition stood at 53%.

`CC[C@@H](C)[C@@H]1NCC(=O)N[C@@H](Cc2ccccc2)C(=O)N([C@@H](CCCCN)C(=O)NC(Cc2c[nH]c3ccccc23)C(=O)NCCC(C)C)C1=O` (stereo in doubt) came in with an inhibition of 58%.

In turn, `CC[C@H](C)[C@@H]1NCC(=O)N([C@@H](CCCCN)C(=O)NC(Cc2c[nH]c3ccccc23)C(=O)NCCC(C)C)C(=O)[C@H](Cc2ccccc2)NC1=O` (stereo in doubt) showed an inhibition of 45%.

In a further assay the target is T1, Renin (Homo sapiens). Kind of assay: Percent inhibition against human renin at the concentration of 100 uM. In outline: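 Each compound was tested twice at 100 µM against partially purified human renal renin with human plasma angiotensinogen in pH 7.0 phosphate buffer with protease inhibitors and 1% DMSO, for 120 min at 30 °C. Angiotensin I generation was quantified by radioimmunoassay and expressed as percent inhibition of the vehicle control rate.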
The compound `CC(C)CCNC(=O)C(Cc1c[nH]c2ccccc12)NC(=O)[C@H](CCCCN)N1C(=O)CN[C@H](CC(C)C)C(=O)N[C@@H](Cc2ccccc2)C1=O` (stereo in doubt) displayed an inhibition of 88%.

In turn, `CC(C)CCNC(=O)C(Cc1c[nH]c2ccccc12)NC(=O)[C@H](CCCCN)N1C(=O)CSCC(=O)N[C@@H](Cc2ccccc2)C1=O` (stereo in doubt) came in with an inhibition of 66%.

Turning to `CC(C)CCNC(=O)C(Cc1c[nH]c2ccccc12)NC(=O)[C@H](CCCCN)N1C(=O)[C@H](Cc2ccccc2)NC(=O)CN[C@H](Cc2ccccc2)C1=O` (stereo in doubt), the inhibition was found to be 57%.

In turn, `CC(C)CCNC(=O)C(Cc1c[nH]c2ccccc12)NC(=O)[C@H](CCCCN)N1C(=O)[C@H](Cc2ccccc2)NCC(=O)N[C@@H](Cc2ccccc2)C1=O` (stereo in doubt) showed an inhibition of 52%.

In the case of `CCC(C)CNC(=O)C(Cc1c[nH]c2ccccc12)NC(=O)[C@H](CCCCN)N1C(=O)CC(C)(C)CC(=O)N[C@@H](Cc2ccccc2)C1=O` (stereo in doubt), the inhibition was found to be 63%.

The compound `CC[C@H](C)[C@@H]1NCC(=O)N([C@@H](CCCCN)C(=O)NC(Cc2c[nH]c3ccccc23)C(=O)NCCC(C)C)C(=O)[C@H](Cc2ccccc2)NC1=O` (stereo in doubt) showed an inhibition of 84%.

For the next assay, the target named is T2, Renin (Homo sapiens, UniProt P00797).
T2 sequence (P00797 whole entry): T1 sequence (whole entry)
Put plainly: Inhibition of human renin.
`CC(C)CCNC(=O)C(Cc1c[nH]c2ccccc12)NC(=O)[C@H](CCCCN)N1C(=O)CN[C@H](Cc2ccccc2)C(=O)N[C@@H](Cc2ccccc2)C1=O` (stereo in doubt) came in with an IC50 of 2740 nM.

Compound `CC(C)CCNC(=O)C(Cc1c[nH]c2ccccc12)NC(=O)[C@H](CCCCN)N1C(=O)C(c2ccccc2)CCC(=O)N[C@@H](Cc2ccccc2)C1=O` (stereo in doubt) gave an IC50 of 1500 nM. Against the preceding compound, the IC50 is about 1.8-fold lower.

For `COC(=O)[C@H](CC(C)C)NC(=O)C(Cc1c[nH]c2ccccc12)NC(=O)[C@H](CSCNC(C)=O)NC(=O)[C@H](Cc1ccccc1)NC(=O)OC(C)(C)C` (stereo in doubt), the IC50 turned out to be 40000 nM.

`COC(=O)[C@H](CC(C)C)NC(=O)C(Cc1c[nH]c2ccccc12)NC(=O)[C@H](CCCCN)NC(=O)[C@H](Cc1ccccc1)NC(=O)OCc1ccccc1` (stereo in doubt) registered a half-maximal inhibitory concentration (IC50) of 31000 nM.

In the case of `CC(C)CCNC(=O)C(Cc1c[nH]c2ccccc12)NC(=O)[C@H](CCCCN)N1C(=O)COCC(=O)N[C@@H](Cc2ccccc2)C1=O` (stereo in doubt), it took 2300 nM to reach half-maximal inhibition (IC50).

As to `CC(C)CCNC(=O)C(Cc1c[nH]c2ccccc12)NC(=O)[C@H](CCCCN)N1C(=O)CN[C@@H](Cc2ccccc2)C(=O)N[C@@H](Cc2ccccc2)C1=O` (stereo in doubt), the IC50 turned out to be 750 nM. This IC50 is about 3.1-fold lower than that of the compound before.

With `COC(=O)[C@H](CC(C)C)NC(=O)C(Cc1c[nH]c2ccccc12)NC(=O)[C@H](CCCCN)N1C(=O)CC[C@H](NC(=O)OCc2ccccc2)C(=O)N[C@@H](Cc2ccccc2)C1=O` (stereo in doubt), half-maximal inhibition (IC50) required 3200 nM.

Compound `CCC(C)CNC(=O)C(Cc1c[nH]c2ccccc12)NC(=O)[C@H](CCCCN)N1C(=O)[C@H](Cc2ccccc2)NC(=O)CCC(C)(C)C1=O` (stereo in doubt) yielded a half-inhibitory concentration (IC50) of 1400 nM. Compared with the last compound, the IC50 is about 2.3-fold lower.

`CC(C)CC(C)CNC(=O)C(Cc1c[nH]c2ccccc12)NC(=O)[C@H](CCCCN)N1C(=O)CC(C)CC(=O)N[C@@H](Cc2ccccc2)C1=O` (stereo in doubt) gave an IC50 of 240 nM.

The record behind these values is ChEMBL document CHEMBL1124915, “Inhibitors of human renin. Cyclic peptide analogues containing a D-Phe-Lys-D-Trp sequence” (J Med Chem, 1990).
